# Measurements as given in article PMC5164959 (Biochemical pharmacology, 2016).
# “And” between values parts separate entries of the source, which are not always exact repeats. Identical values can stand only once.
# Experiments:
# [1] = tested on: PKC; test: PKC activation: phosphorylation of PKC substrates by western blot in HeLa cells; format: cell-based, human
# Summary of the method: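 HeLa cells were grown in DMEM with 5% FBS and treated 30 min with 4 or 40 μM test compound or 100 nM PMA, with or without 1 h pretreatment with 500 nM bisindolylmaleimide II. In separate runs, a 5-HT2AR agonist (10 μM, 6 h) was given with or without 40 μM antagonist. Lysates (50 μg) were immunoblotted for phospho-(Ser) PKC substrates; four independent experiments were quantified.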
# [2] = biological target: T1, DGKα (Rattus norvegicus, UniProt P51556); test: Kinase assay with purified DGKα and PC:DAG:PS liposomes; format: biochemical; settings: for Vmax (ATP): ATP-dependent activity, 5 mol% DAG; for Vmax (DAG): DAG-dependent activity, 1 mM ATP; for Decrease of Vmax of purified DGKα: 0.5 mol% drug
# T1 sequence (P51556 whole entry): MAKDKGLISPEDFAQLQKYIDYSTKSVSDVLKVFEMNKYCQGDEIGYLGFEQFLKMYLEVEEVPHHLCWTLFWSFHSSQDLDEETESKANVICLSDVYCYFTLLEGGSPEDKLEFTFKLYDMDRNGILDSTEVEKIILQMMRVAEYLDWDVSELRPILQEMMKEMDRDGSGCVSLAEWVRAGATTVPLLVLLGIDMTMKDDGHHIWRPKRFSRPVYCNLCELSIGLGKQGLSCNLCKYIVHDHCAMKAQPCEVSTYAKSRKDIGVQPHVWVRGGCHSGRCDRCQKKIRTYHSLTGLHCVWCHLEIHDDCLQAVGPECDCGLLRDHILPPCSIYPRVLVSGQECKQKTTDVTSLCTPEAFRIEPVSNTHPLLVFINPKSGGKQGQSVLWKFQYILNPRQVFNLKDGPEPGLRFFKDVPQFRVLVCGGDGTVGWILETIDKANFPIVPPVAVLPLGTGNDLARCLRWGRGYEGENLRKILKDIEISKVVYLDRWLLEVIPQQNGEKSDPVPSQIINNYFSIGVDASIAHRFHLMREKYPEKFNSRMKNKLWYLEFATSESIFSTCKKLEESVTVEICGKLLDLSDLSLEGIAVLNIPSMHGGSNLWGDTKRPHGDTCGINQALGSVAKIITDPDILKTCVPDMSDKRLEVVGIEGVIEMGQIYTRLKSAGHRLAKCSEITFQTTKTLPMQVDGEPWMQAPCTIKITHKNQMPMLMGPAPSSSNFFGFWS
# Summary of the method: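 Rat FLAG-DGKα was expressed in HeLa cells by adenovirus (72 h) and purified on FLAG M2 beads. Reactions contained buffer B (MOPS pH 7.5), 1 mM CaCl2, 1 mM DTT and 4.75 mM PC:PS:DAG liposomes (5 mol% DAG), with test compound built into the liposomes at 0.5 or 2.0 mol% or added from DMSO. Reactions with [γ32P]-ATP ran 15 min at 25°C. Km and Vmax came from Michaelis-Menten non-linear regression.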
# [3] = tested on: PKC; test: PKC activation: phosphorylation of PKC substrates by western blot in U251 cells; format: cell-based, human; settings: treatment for 30 min
# Summary of the method: (§1)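 Glioblastoma cells were treated 30 min with 4 or 40 μM test compound or 100 nM PMA, with or without 1 h pretreatment with 500 nM bisindolylmaleimide II. Cleared Triton lysates (50 μg) were run on 8.75% SDS-PAGE and probed with phospho-(Ser) PKC substrate antibody, detected by alkaline phosphatase chemiluminescence. Three independent experiments were quantified.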
# [4] = tested on: PKC; test: PKC activation: phosphorylation of PKC substrates by western blot in U87 cells; format: cell-based, human; settings: treatment for 30 min
# Summary of the method: as §1
# [5] = biological target: T2, 5-HT2A (Homo sapiens, UniProt P28223); test: Radioligand competition binding assay
# T2 sequence (P28223 whole entry, species assumed): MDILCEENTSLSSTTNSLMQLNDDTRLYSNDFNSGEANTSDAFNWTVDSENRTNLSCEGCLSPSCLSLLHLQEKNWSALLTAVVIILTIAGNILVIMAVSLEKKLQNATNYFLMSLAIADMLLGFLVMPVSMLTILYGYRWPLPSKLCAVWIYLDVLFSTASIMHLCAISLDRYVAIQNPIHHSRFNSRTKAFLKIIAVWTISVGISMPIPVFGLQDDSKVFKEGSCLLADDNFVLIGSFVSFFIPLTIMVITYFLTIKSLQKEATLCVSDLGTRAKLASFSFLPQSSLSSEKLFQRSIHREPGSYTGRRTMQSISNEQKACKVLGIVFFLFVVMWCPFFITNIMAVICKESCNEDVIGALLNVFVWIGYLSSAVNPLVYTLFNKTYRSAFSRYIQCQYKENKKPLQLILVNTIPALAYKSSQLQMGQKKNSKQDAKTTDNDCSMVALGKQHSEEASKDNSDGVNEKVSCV
# [6] = biological target: T3, 5-HT7 (Homo sapiens, UniProt P34969); test: Antagonist functional assay; format: cell-based; settings: read-out: Percent Inhibition of Agonist Response 5-HT7
# T3 sequence (P34969 whole entry, species assumed): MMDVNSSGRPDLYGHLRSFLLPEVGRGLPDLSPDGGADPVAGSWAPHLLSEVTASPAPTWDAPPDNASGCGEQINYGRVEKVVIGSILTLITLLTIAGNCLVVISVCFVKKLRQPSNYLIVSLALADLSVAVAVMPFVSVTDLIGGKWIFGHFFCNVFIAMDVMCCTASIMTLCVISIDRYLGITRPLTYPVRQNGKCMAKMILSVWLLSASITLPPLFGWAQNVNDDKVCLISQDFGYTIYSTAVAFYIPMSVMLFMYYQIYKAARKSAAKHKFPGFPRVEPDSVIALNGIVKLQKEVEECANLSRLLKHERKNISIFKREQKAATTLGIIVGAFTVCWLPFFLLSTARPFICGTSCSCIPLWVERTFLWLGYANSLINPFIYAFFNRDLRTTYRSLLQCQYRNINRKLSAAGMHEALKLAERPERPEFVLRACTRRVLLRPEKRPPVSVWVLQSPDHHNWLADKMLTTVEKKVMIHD
# Summary of the method: (§2)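 Run by the NIMH PDSP as cell-based antagonist-mode functional assays. Test compounds were applied at 10 μM. The read-out was percent inhibition of the response to an EC90 concentration of a reference agonist; that concentration was determined empirically for each receptor.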
# [7] = biological target: T4, 5-HT1D (Homo sapiens, UniProt P28221); test: Radioligand competition binding assay
# T4 sequence (P28221 whole entry, species assumed): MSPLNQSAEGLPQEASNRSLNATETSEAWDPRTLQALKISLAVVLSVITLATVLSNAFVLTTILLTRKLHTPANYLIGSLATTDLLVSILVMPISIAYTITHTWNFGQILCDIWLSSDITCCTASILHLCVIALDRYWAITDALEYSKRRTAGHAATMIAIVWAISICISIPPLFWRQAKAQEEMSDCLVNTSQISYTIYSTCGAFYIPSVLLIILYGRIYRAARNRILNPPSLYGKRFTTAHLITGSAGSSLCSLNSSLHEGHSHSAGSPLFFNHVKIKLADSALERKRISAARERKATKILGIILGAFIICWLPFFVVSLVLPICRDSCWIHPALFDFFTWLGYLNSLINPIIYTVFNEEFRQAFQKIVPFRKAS
# Summary of the method: (§3)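 Run by the NIMH PDSP as radioligand competition binding assays. The primary screen used 10 μM test compound and reported mean percent inhibition of radioligand binding (n=4); above 50% counted as significant. At those receptors, IC50 values came from non-linear regression of competition binding isotherms and were converted to Ki with the Cheng-Prusoff equation.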
# [8] = biological target: T2, 5-HT2A; test: Antagonist functional assay; format: cell-based; settings: read-out: Percent Inhibition of Agonist Response 5-HT2A
# Summary of the method: as §2
# [9] = biological target: 5-HT3 (Homo sapiens, UniProt P46098); test: Radioligand competition binding assay; settings: read-out: Percent Inhibition of Binding 5-HT3
# 5-HT3, sequence (P46098 24-478, species assumed): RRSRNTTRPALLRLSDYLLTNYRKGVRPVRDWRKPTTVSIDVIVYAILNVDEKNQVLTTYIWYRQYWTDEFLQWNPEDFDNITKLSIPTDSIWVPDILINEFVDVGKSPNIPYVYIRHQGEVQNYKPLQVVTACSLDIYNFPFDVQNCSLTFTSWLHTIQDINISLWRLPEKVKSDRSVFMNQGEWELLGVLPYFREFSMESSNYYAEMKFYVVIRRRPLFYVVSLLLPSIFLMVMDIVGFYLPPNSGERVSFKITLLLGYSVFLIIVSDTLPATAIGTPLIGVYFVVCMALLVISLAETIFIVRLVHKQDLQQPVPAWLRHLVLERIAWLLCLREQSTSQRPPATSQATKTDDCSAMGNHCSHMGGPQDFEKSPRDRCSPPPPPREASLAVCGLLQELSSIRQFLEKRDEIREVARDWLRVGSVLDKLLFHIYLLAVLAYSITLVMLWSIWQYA
# Summary of the method: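 Run by the NIMH PDSP as a radioligand competition binding primary screen. Test compounds were applied at 10 μM, and the read-out was mean percent inhibition of radioligand binding (n=4).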
# [10] = biological target: 5-HT1B (Homo sapiens, UniProt P28222); test: Radioligand competition binding assay; settings: read-out: Percent Inhibition of Binding 5-HT1B
# Summary of the method: as §3
# [11] = biological target: 5-HT5A (Homo sapiens, UniProt P47898); test: Radioligand competition binding assay
# 5-HT5A, sequence (P47898 whole entry, species assumed): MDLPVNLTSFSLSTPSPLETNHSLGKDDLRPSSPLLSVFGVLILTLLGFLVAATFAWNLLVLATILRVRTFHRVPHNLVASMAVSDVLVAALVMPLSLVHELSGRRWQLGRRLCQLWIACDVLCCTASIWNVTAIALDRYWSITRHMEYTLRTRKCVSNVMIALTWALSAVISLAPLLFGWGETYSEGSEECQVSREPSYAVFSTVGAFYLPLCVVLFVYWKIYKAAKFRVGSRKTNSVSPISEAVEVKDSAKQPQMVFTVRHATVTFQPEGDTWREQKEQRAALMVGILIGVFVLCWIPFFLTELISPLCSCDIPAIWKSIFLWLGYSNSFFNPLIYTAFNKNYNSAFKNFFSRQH
# Summary of the method: as §3
# [12] = biological target: T4, 5-HT1D; test: Antagonist functional assay; format: cell-based; settings: read-out: Percent Inhibition of Agonist Response 5-HT1D
# Summary of the method: as §2
# [13] = tested on: 5-HTRs; test: Agonist functional assays at 5 serotonin receptors; format: cell-based; settings: 5 receptors where low Ki values were observed; data not shown
# [14] = biological target: T3, 5-HT7; test: Radioligand competition binding assay
# Summary of the method: as §3
# [15] = biological target: T5, 5-HT1A (Homo sapiens, UniProt P08908); test: Radioligand competition binding assay
# T5 sequence (P08908 1-422): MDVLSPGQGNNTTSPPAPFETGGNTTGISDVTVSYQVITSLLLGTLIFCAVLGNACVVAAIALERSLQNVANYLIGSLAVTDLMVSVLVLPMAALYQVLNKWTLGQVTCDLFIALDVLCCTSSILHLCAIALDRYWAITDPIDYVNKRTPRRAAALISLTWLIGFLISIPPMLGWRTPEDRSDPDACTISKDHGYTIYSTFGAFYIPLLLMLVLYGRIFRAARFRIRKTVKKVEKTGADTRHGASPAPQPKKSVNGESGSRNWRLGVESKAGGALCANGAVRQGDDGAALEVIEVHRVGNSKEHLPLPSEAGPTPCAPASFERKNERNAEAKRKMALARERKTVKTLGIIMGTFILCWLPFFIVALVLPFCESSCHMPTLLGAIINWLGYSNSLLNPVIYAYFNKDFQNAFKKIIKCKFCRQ
# [16] = biological target: T6, 5-HT2B (Homo sapiens, UniProt P41595); test: Antagonist functional assay; format: cell-based; settings: read-out: Percent Inhibition of Agonist Response 5-HT2B
# T6 sequence (P41595 whole entry, species assumed): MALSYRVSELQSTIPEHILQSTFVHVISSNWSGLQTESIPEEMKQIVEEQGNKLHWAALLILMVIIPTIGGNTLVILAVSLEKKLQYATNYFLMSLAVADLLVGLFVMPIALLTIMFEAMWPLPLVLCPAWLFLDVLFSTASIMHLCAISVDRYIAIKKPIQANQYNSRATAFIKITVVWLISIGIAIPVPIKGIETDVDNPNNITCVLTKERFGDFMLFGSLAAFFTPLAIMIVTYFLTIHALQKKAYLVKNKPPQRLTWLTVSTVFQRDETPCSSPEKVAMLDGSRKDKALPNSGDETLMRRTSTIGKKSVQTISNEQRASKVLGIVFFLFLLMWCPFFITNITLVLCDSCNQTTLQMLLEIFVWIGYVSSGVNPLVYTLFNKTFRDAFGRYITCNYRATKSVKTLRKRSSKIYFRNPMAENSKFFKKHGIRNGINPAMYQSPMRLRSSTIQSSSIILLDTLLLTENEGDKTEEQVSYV
# Summary of the method: as §2
# [17] = biological target: T6, 5-HT2B; test: Radioligand competition binding assay
# [18] = biological target: T7, 5-HT2C (Homo sapiens, UniProt P28335); test: Radioligand competition binding assay
# T7 sequence (P28335 33-458): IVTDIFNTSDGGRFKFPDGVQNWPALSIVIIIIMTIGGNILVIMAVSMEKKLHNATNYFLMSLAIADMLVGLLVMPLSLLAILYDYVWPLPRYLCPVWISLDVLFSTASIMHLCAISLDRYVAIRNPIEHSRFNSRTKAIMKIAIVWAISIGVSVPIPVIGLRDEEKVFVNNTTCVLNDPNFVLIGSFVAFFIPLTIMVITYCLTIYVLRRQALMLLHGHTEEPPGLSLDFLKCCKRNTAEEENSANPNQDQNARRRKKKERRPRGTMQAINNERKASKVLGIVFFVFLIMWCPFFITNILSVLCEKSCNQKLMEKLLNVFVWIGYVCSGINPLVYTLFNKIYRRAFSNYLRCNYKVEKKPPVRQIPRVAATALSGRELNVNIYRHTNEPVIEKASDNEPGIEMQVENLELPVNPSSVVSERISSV
# [19] = biological target: T7, 5-HT2C; test: Antagonist functional assay; format: cell-based; settings: read-out: Percent Inhibition of Agonist Response 5-HT2C
# Summary of the method: as §2
# [20] = biological target: 5-HT6 (Homo sapiens, UniProt P50406); test: Radioligand competition binding assay
# 5-HT6, sequence (P50406 whole entry, species assumed): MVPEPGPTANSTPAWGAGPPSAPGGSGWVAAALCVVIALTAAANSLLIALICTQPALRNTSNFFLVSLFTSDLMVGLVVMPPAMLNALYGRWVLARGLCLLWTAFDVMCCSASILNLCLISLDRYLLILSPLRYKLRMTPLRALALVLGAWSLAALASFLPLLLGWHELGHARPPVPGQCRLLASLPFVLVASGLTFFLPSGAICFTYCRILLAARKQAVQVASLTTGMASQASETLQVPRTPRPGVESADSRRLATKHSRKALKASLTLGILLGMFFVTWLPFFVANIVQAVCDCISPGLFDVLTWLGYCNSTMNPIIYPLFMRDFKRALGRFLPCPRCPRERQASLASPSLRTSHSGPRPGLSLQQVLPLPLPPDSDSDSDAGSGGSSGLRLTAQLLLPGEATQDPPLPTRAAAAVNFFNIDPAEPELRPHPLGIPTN
# Summary of the method: as §3
# [21] = biological target: DGKθ (Homo sapiens, UniProt P52824); test: Kinase assay with HEK 293T cell homogenate over-expressing DGKθ; format: biochemical; settings: 20 μM inhibitor, dioleoyl DAG liposomes
# Summary of the method: (§4)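 Reactions without CaCl2 contained 5 μg homogenate, 2 mM liposomes (10 mol% dioleoyl DAG, 40 mol% PS, 50 mol% PC), buffer B, 1 mM DTT and [γ32P]-ATP, 20 min at 30°C. Test compound was added from DMSO. Extracted 32P-lipid was counted, GFP-lysate normalized, and expressed as percent of DMSO control.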
# [22] = biological target: DGKβ (Rattus norvegicus, UniProt P49621); test: Kinase assay with HEK 293T cell homogenate over-expressing DGKβ; format: biochemical; settings: 20 μM inhibitor, dioleoyl DAG liposomes
# Summary of the method: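 Reactions contained 5 μg homogenate, 2 mM liposomes (10 mol% dioleoyl DAG, 40 mol% PS, 50 mol% PC), buffer B, 1 mM DTT, 1 mM CaCl2 and [γ32P]-ATP, 20 min at 30°C. Test compound was added from DMSO. Organic-phase 32P was counted and expressed as percent of DMSO control after subtracting the GFP-lysate background.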
# [23] = cited from earlier work
# [24] = biological target: T1, DGKα; test: Kinase assay with HEK 293T cell homogenate over-expressing DGKα; format: biochemical
# Summary of the method: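 Each reaction held 5 μg homogenate protein, 2 mM extruded PC:PS:DAG liposomes (10 mol% dioleoyl, dioctanoyl or stearoyl-arachidonoyl DAG), buffer B, 1 mM DTT, 1 mM CaCl2 and 1 mM [γ32P]-ATP, run 20 min at 30°C. Test compounds came from DMSO stocks. 32P-PA was counted, normalized to GFP lysate and to DMSO control; IC50 from log[inhibitor] versus normalized response.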
# [25] = biological target: DGKι (Homo sapiens, UniProt O75912); test: Kinase assay with HEK 293T cell homogenate over-expressing DGKι; format: biochemical
# DGKι, sequence (O75912 1-1065 isoform O75912-1): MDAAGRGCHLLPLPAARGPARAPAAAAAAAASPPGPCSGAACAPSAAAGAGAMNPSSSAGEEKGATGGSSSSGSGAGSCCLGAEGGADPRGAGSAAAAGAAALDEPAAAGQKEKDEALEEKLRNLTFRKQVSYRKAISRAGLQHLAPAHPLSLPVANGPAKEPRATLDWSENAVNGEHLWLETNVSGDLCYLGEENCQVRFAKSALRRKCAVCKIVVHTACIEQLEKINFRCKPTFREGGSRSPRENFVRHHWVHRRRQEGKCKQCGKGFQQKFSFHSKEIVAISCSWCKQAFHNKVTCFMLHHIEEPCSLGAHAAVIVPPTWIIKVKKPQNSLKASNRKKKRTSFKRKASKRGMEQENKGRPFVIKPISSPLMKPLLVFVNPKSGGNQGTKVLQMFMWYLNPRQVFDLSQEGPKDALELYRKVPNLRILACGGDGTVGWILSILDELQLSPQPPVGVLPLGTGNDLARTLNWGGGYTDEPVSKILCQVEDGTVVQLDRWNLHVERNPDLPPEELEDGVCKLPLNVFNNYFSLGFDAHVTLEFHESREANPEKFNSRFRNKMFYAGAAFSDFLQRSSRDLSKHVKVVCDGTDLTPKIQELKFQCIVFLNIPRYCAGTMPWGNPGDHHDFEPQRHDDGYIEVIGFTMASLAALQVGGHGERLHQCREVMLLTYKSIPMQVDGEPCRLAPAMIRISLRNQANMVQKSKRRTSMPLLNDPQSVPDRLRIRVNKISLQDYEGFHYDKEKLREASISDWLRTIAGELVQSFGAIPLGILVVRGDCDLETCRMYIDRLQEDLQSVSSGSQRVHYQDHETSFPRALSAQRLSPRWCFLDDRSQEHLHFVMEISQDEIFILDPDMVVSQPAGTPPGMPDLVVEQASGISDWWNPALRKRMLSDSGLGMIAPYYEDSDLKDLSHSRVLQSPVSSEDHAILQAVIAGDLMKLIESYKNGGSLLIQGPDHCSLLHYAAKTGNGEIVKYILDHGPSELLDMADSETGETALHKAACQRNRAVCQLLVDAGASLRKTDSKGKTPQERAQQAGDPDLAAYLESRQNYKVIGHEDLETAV
# [26] = biological target: DGKδ (Homo sapiens, UniProt Q16760); test: Kinase assay with HEK 293T cell homogenate over-expressing DGKδ; format: biochemical; settings: 20 μM inhibitor, dioleoyl DAG liposomes
# Summary of the method: as §4
smiles,measurement,setting,value
"CN1CCCC1CCn1cc(C2=C(c3c[nH]c4ccccc34)C(=O)NC2=O)c2ccccc21 (centres unmarked) [bis, bisindolylmaleimide II]",Change in basal PKC activity,[1]; 500 nM bis alone for 1 h,did not see any changes in basal PKC activity
"CCCCCCCCCCCCCC(=O)O[C@@H]1[C@@H](C)[C@@]2(O)[C@@H](C=C(CO)C[C@]3(O)C(=O)C(C)=C[C@@H]23)[C@@H]2C(C)(C)[C@]12OC(C)=O [PMA, Phorbol 12-myristate 13-acetate]",Increase in phosphorylation of PKC downstream targets,"[1]; 100 nM PMA, 30 min",greater than 3 fold
O=C(c1ccc(F)cc1)C1CCN(CCn2c(=O)[nH]c3ccccc3c2=O)CC1 [ketanserin],IC50,[2],264000 nM
same,Activation of PKC,[3],does not activate PKC
same,Effect on TCB-2-induced PKC activation,[1]; 40 μM ketanserin co-treatment with 10 μM TCB-2 for 6 h,inhibited the ability of TCB-2 to activate PKC
same,Activation of PKC,"[1]; 40 μM ketanserin, 30 min",no activation of PKC was observed
same,Activation of PKC,[4],does not activate PKC
"O=c1c2ccccc2[nH]c(=S)n1CCN1CCC(=C(c2ccc(F)cc2)c2ccc(F)cc2)CC1 [R59949, 3-[2-(4-[bis-(4-fluorophenyl)methylene]-1-piperidinyl)ethyl]-2,3-dihydro-2-thioxo-4(1H)quinazolinone]",Ki,[5],9.2 nM
same,inhibition at 10 µM,[5]; read-out: Percent Inhibition of Binding 5-HT2A,94.2%
same,inhibition at 10 µM,[6],32.9%
same,Ki,[7],64.5 nM
same,inhibition at 10 µM,[7]; read-out: Percent Inhibition of Binding 5-HT1D,76.7%
same,inhibition at 10 µM,[8],101%
same,inhibition at 10 µM,[9],0.7%
same,inhibition at 10 µM,[10],20.3%
same,Ki,[11],3250 nM
same,inhibition at 10 µM,[11]; read-out: Percent Inhibition of Binding 5-HT5A,71.6%
same,inhibition at 10 µM,[12],136%
same,Agonist activity at 5-HTRs,[13],very low to no activity
same,Ki,[14],681 nM
same,inhibition at 10 µM,[14]; read-out: Percent Inhibition of Binding 5-HT7,82.8%
same,Ki,[15],2000 nM
same,inhibition at 10 µM,[15]; read-out: Percent Inhibition of Binding 5-HT1A,61.1%
same,inhibition at 10 µM,[16],99.4%
same,Ki,[17],80 nM
same,inhibition at 10 µM,[17]; read-out: Percent Inhibition of Binding 5-HT2B,96.9%
same,Ki,[18],46 nM
same,inhibition at 10 µM,[18]; read-out: Percent Inhibition of Binding 5-HT2C,72.2%
same,inhibition at 10 µM,[19],28.1%
same,Ki,[20],3070 nM
same,inhibition at 10 µM,[20]; read-out: Percent Inhibition of Binding 5-HT6,71.8%
Cc1nc2sccn2c(=O)c1CCN1CCC(=C(c2ccc(F)cc2)c2ccc(F)cc2)CC1 [ritanserin],Vmax (ATP),[2]; 0.5 mol% drug in liposomes,20 ± 1 nmol/min/mg
same,Vmax (DAG),[2]; 0.5 mol% drug in liposomes,17 ± 2 nmol/min/mg
same,Decrease of Vmax of purified DGKα,[2]; in the context of ATP,greater than 50%
same,Decrease of Vmax of purified DGKα,[2]; in the context of DAG,greater than 50%
same,Vmax (ATP),[2]; 2.0 mol% drug in liposomes,12 ± 0.01 ^† nmol/min/mg
same,Vmax (DAG),[2]; 2.0 mol% drug in liposomes,11 ± 2 nmol/min/mg
same,"Activity of DGKθ, percent of control",[21],not detectably inhibited
same,"Activity of DGKβ, percent of control",[22],not detectably inhibited
same,Adverse side effects,[23],few adverse side effects
same,Oral bioavailability,[23],orally bioavailable
same,half-life,[23]; in humans,approximately 40 hours
same,IC50,[24],~15000 nM
same,"Activity of DGKα, percent of control","[24]; 20 μM inhibitor, liposomes with dioleoyl DAG, cell homogenate",decreased by about half
same,Potency against DGKα with other DAG species,"[24]; 20 μM, liposomes containing dioctanoyl or stearoyl arachidonoyl DAG",similarly potent
same,Activation of PKC,[3],not in U251 cells
same,Increase in phosphorylation of PKC downstream targets,"[1]; 40 μM, 30 min",about 2.5 fold
same,Activation of PKC,[4],activate PKC
same,"Activity of DGKι, percent of control","[25]; 20 μM inhibitor, dioleoyl DAG liposomes, cell homogenate",not detectably inhibited
same,IC50,"[25]; IC50 for DGKι, cell homogenate, 1 mM ATP, 10 mol% DAG",55000 to 65000 nM and ~60000 nM
same,IC50 for DGKι relative to IC50 for DGKα,[25]; fold higher than IC50 for DGKα,2–3 fold
same,"Activity of DGKδ, percent of control",[26],not detectably inhibited
COc1cc(Br)c(OC)c2c1[C@H](CN)C2 [TCB-2],PKC activity,[1]; 10 μM TCB-2 for 6 h,significant elevation of PKC activity
